Data as given in ChEMBL document CHEMBL3596166, “Bisabolane-Type Sesquiterpenoids from the Whole Plant of Parasenecio rubescens” (J Nat Prod, 2015).

Experiments:
Escherichia coli = assay: Antibacterial activity against Escherichia coli assessed as growth inhibition at 200 ug/ml after 24 hrs by paper disk diffusion method; format: functional; details: read-out: DIZ
Summary of the method: (§1)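 Paper disk diffusion. About 0.1 mL of sample at 200 μg/mL applied to a 6 mm paper disk, air-dried, then placed on the inoculated culture dish and incubated 24 h at 37 °C. Read-out is inhibitory zone diameter (IZD). Penicillin G disks served as control for S. aureus and streptomycin disks for E. coli. Run in duplicate.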

B16 = assay: Cytotoxicity against mouse B16 cells assessed as inhibition of cell viability after 24 hrs by MTT assay; format: functional, cell-based; details: B16, 24 h
HepG2 = assay: Cytotoxicity against human HepG2 cells assessed as inhibition of cell viability after 24 hrs by MTT assay; format: functional, cell-based; details: HepG2, 24 h
MCF7 = assay: Cytotoxicity against human MCF7 cells assessed as inhibition of cell viability after 24 hrs by MTT assay; format: functional, cell-based; details: MCF7, 24 h
Staphylococcus aureus = assay: Antibacterial activity against Staphylococcus aureus assessed as growth inhibition at 200 ug/ml after 24 hrs by paper disk diffusion method; format: functional; details: read-out: DIZ; summary of the method: as §1

Structure (SMILES)	zone of inhibition at 200 µg/mL (Escherichia coli)	IC50 (B16)	IC50 (HepG2)	IC50 (MCF7)	zone of inhibition at 200 µg/mL (Staphylococcus aureus)
CN[C@@H]1[C@H](O[C@H]2[C@H](O[C@H]3[C@H](O)[C@@H](O)[C@H](N=C(N)N)[C@@H](O)[C@@H]3N=C(N)N)O[C@@H](C)[C@]2(O)C=O)O[C@@H](CO)[C@H](O)[C@H]1O [STREPTOMYCIN]	18 mm	–	–	–	–
C=C(C(CC(O)C(C)(C)OC)OC(=O)/C(C)=C\C)[C@H]1[C@H](OC(=O)/C(C)=C\C)[C@H]2O[C@@]2(C)[C@@H](OC(=O)/C(C)=C\C)[C@H]1OC(C)=O (some centres not stated)	–	49.6 µM	96.6 µM	56.2 µM	–
C=C(C)C(O)CC(OC(=O)/C(C)=C\C)C(=C)[C@H]1[C@H](O)[C@H](OC(=O)/C(C)=C\C)[C@@](C)(O)[C@H](O)[C@@H]1OC(=O)/C=C(\C)CC (some centres not stated)	8 mm	39.7 µM	71.5 µM	78.9 µM	9 mm
CC1(C)S[C@@H]2[C@H](NC(=O)Cc3ccccc3)C(=O)N2[C@H]1C(=O)O [PENICILLIN G]	–	–	–	–	25 mm
C=C(C(CC(O)C(C)(C)O)OC(=O)/C(C)=C\C)[C@H]1[C@H](OC(=O)/C(C)=C\C)[C@H]2O[C@@]2(C)[C@@H](OC(=O)/C(C)=C\C)[C@H]1OC(C)=O (some centres not stated)	–	42.5 µM	40.8 µM	79.4 µM	–
C=C(C1CC(O)C(C)(C)O1)[C@H]1[C@H](OC(=O)/C(C)=C\C)[C@H]2O[C@@]2(C)[C@@H](OC(C)=O)[C@H]1OC(C)=O (some centres not stated)	8 mm	–	–	–	8 mm
COc1cccc2c1C(=O)c1c(O)c3c(c(O)c1C2=O)C[C@@](O)(C(=O)CO)C[C@@H]3O[C@H]1C[C@H](N)[C@H](O)[C@H](C)O1 [DOXORUBICIN]	–	17.7 µM	23.2 µM	–	–
